Assay outcomes as filed in PubChem.
Hits are enriched below; roughly 2.2% of the tested compounds scored in any of these assays.
MEX-5 binding: C. elegans MEX-5 TCR-2 RNA binding activity; Q9XUB2; MEX-5/FITC-TCR2 RNA binding, fluorescence polarization; stronger effect = lower value; activity score (negative = inhibition of binding), % at 10 µM; 300,000 tested, 0.38% active;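 active means inhibition past about -25% in most replicates, and total fluorescence under double the plate's negative control median, limit read from the data; inconclusive means replicates evenly split on the limit, or fluorescence at least double controls; inactive means too little inhibition in most replicates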
VIM-2 inhibitor: inhibitors of Pseudomonas aeruginosa VIM-2 metallo-beta-lactamase; 290,000 tested, 0.89% active; inhibition, % at 5.6 µM; AID 1527; purified VIM-2, nitrocefin hydrolysis, epi-absorbance fluorescence;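 active means inhibition above the mean of all tested compounds plus 3 SD, cutoff set per screening run, cut at about 7.5% in these data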;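 further: red hydrolysis product quenches plate fluorescence so inhibitors raise well fluorescence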
IMP-1 inh: blocks Pseudomonas aeruginosa IMP-1 metallo-beta-lactamase | purified IMP-1, nitrocefin hydrolysis, epi-absorbance fluorescence | inhibition, % at 5.6 µM | 290,000 tested, 0.45% active | AID 1556;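 active means inhibition above the mean plus 3 SD of all compounds in the same screening run, cut at about 4.5% in these data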
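System: purified recombinant IMP-1 beta-lactamase. Medium: Zinc- and detergent-supplemented HEPES buffer, pH 7.1. Compound: one 5.6 µM dose […]. Schedule: 15 min preincubation plus 25 min reaction at 25 °C. Technique: Epi-absorbance fluorescence, 480 nm excitation, 530 nm emission.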
Bcl-xL primary: Bcl-xL (human) inhibition. AID 2129. 320,000 tested, 0.7% active. Q07817. GST-Bcl-xL / FITC-Bim BH3 peptide fluorescence polarization. inhibition, % at 10.9 µM;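 active means inhibition above the mean of all tested compounds plus 3 SD, cutoff set per campaign, cut at about 30% in these data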;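 further: inhibitors lower millipolarization by displacing the labeled peptide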
Target sequence (Q07817 whole entry, looked up): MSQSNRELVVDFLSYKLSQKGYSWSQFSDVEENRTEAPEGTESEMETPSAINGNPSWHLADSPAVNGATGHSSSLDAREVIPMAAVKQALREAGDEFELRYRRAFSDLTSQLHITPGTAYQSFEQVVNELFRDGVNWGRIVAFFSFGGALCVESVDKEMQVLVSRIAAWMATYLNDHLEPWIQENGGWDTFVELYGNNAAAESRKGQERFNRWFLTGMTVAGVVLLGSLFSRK
EBV gp42 block: blocks Epstein-Barr virus glycoprotein 42 binding; Q1HVG2; Fluorescence polarization binding assay, mP read-out; inhibition, % (tested at 21.74 µM); 220,000 tested, 0.42% active; in the data active means inhibition above about 50%
GLD-1 RNA inh: GLD-1-TGE RNA interaction inhibition (C. elegans). inhibition, % at 5.96 µM. AID 2280. purified GLD-1 + fluorescein TGE RNA, fluorescence polarization. 320,000 tested, 0.44% active. Q17339;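 active means percent inhibition above a per-plate cutoff, the plate mean of test compounds plus 3 SD, cut at about 30% in these data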
Target sequence (Q17339 whole entry, looked up): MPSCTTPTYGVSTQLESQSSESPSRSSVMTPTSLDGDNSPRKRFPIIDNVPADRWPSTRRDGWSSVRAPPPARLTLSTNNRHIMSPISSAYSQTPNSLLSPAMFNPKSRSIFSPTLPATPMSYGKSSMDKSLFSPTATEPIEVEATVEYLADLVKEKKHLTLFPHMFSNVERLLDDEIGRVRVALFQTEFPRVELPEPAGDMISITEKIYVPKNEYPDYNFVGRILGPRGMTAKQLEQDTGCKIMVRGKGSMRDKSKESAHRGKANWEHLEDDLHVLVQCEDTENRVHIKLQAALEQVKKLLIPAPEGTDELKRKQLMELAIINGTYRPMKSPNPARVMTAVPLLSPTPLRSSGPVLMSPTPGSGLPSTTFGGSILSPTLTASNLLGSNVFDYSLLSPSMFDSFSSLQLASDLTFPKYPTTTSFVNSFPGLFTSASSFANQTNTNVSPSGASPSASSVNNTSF
Numbers stand for hits; – = inactive; ? = inconclusive; · = not tested or not shown.

SMILES | MEX-5 binding | VIM-2 inhibitor | IMP-1 inh | Bcl-xL primary | EBV gp42 block | GLD-1 RNA inh
CCOc1ccc([N+](=O)[O-])cc1CNC1CCCCCCC1 | – | – | 39 | – | · | –
CC(C)Cn1c(=O)c2sccc2n2c(CCCC(=O)N3CCC(N4CCCCC4)CC3)nnc12 | – | 7.7 | – | – | · | –
OCC[C@H]1C[C@@H](O)[C@H](O)[C@@]2(OCc3ccccc32)O1 | · | · | · | – | · | –
N#CC1=C(N)C2=C(N3CCCCC3)CCCC2C1(C#N)C#N (stereo not drawn) | -44.0 | – | – | – | – | –
O=C(c1ccc(F)c(S(=O)(=O)N2CCOCC2)c1)N1CCN(c2ncccn2)CC1 | · | · | · | – | · | –
O=C(NCc1cccc(Cl)c1)C1CCN(S(=O)(=O)c2ccc(F)cc2)CC1 | – | – | – | – | · | –
CCOc1cc(/C=C2\C(=N)N3N=C(C)SC3=NC2=O)ccc1OCCOc1cccc(OC)c1 | – | – | – | – | · | –
O=C(CSc1nnnn1-c1ccccc1)NC(=O)Nc1ccc2c(c1)OCCO2 | – | – | 5.6 | – | – | –
COc1cc2c3nnc(-c4ccccc4)c-3cn(Cc3ccccc3F)c2cc1OC | -59 | – | – | – | – | –
C[C@H](O)C(=O)C1=Nc2c(nc(N)[nH]c2=O)NC1 | · | · | · | – | · | –
O=C1CCc2cc(S(=O)(=O)NC3CCCCC3)ccc2N1 | · | · | · | – | · | –
CC(C)(C)c1cc(CNC2CS(=O)(=O)C[C@@H]2O)cc(C(C)(C)C)c1O (stereo partly drawn) | – | – | 7.3 | – | – | –
CCN(Cc1ccccc1)C(=O)c1ccc2c(=O)n3c(nc2c1)CCC3 | – | · | · | – | · | –
CC(=O)N1CC=C2C(C#N)=C(N)C(C#N)(C#N)C(C)C2C1 (stereo not drawn) | – | – | – | – | – | –
O=C(Nc1ccc(F)cc1)Nc1nnc(-c2ccncc2)s1 | – | – | – | – | – | –
CC1N(C)c2cc(NC(=O)c3ccco3)ccc2C1(C)C (stereo not drawn) | – | – | – | – | – | 35.9
O=C(NCc1ccc(Cl)cc1)c1cc(=O)[nH]c2ccccc12 | – | – | – | – | · | –
C=CCN(C(=O)c1cccc(S(=O)(=O)N2CCN(C)CC2)c1)c1nc(-c2ccccc2)cs1 | – | – | – | – | – | –
CCc1nn2c(=O)cc(COc3ccc(/C=C4\C(=N)N5N=C(C)SC5=NC4=O)cc3)nc2s1 | – | – | – | – | 73.0 | –
O=C(N/N=C/C(Br)=C/c1ccccc1)c1ccc([N+](=O)[O-])cc1 | – | – | 42 | – | · | –
COc1ccc(-c2c(C(=O)O)c(C(=O)O)c3n2CCC3)cc1 | – | 11 | – | – | · | –
O=C(NCCO)c1cccc2c1C(=O)c1ccccc1-2 | – | 7.9 | – | – | – | –
CN1C=CC2=C(C#N)C(N)C(C#N)(C#N)C(c3ccccc3)C2C1 (stereo not drawn) | ? | – | – | 90.1 | 62.6 | 46.5
O=C(NCCC(=O)N(Cc1ccco1)Cc1cccs1)c1ccc(Br)cc1 | · | · | · | – | · | –
CCc1ccc(OCc2cccc(C(=O)N/N=C\c3cnn(C)c3C)c2)cc1 | – | – | 6.4 | · | · | ·
SMILES | MEX-5 binding | VIM-2 inhibitor | IMP-1 inh | Bcl-xL primary | EBV gp42 block | GLD-1 RNA inh
O=C(NCC1CCCO1)C1CCN(S(=O)(=O)Cc2ccccc2)CC1 (stereo not drawn) | – | – | – | – | – | 150.8
CC(C)C(=O)Nc1sc2c(c1C(N)=O)CCN(Cc1ccccc1)C2 | – | – | – | – | · | –
CCSc1nc(NCCN(C)C)c2c3c(sc2n1)COC(C)(CC)C3 (stereo not drawn) | – | 8.5 | – | – | – | –
O=C(NC1CCCCC1)C(c1ccc(O)c(O)c1)N(C(=O)Cn1nnc2ccccc21)c1cccc(O)c1 (stereo not drawn) | – | – | 11 | – | – | –
CC(Sc1cccc[n+]1[O-])C(=O)NC1CCCCC1C (stereo not drawn) | · | · | · | · | · | –
Cc1ccc(NC(=O)Cn2nnc(C(=O)NCc3cccs3)c2N)cc1F | – | – | – | – | · | –
COc1cc(CCNC(=O)c2ccccc2NC(=O)C2=C(C)OCCS2)cc(OC)c1OC | – | – | – | – | · | –
CN(C(=O)COC(=O)C1CCN(S(=O)(=O)c2c(Cl)cccc2Cl)CC1)C1CCCCC1 | – | · | · | – | · | –
COc1cccc(NC(=O)CCC(=O)N2CC(C)Oc3ccc(C)cc32)c1 (stereo not drawn) | – | – | – | – | · | –
N#Cc1ccc(C(=O)NNC(=O)c2ccncc2)cc1 | – | – | – | – | · | –
COc1ccc(C2=CC3=C(Br)C(=O)C(C)(OC(=O)C4CCCC4)C(=O)C3=CO2)cc1 (stereo not drawn) | ? | · | · | 31.1 | – | –
CCOC(=O)[C@H]1[C@H]2COc3ccc(OC)cc3[C@H]2N2C(=O)CNC(=O)[C@@]12C | · | · | · | – | · | –
CCSc1nc(N)c(C#N)c(-c2ccco2)c1C#N | – | – | 4.5 | – | – | –
N#C/C(=C\c1ccc[nH]1)C(=O)Nc1ccccc1Cl | – | – | – | 52 | · | –
CCC(C)n1c(-c2ccco2)nc2nc3ccccc3nc21 (stereo not drawn) | – | – | – | – | – | –
Cc1cc(C)c(S(=O)(=O)N2CCOC2CNC(=O)C(=O)NCCCn2ccnc2)c(C)c1 (stereo not drawn) | · | – | 7.0 | – | – | –
COC(=O)c1cccc(NC(=O)COC(=O)CSc2nc(C)cc(C)n2)c1 | – | – | – | 135 | – | –
Nc1nc(Cl)cc(NCCc2ccccc2)n1 | – | – | – | – | – | –
COC(=O)CSc1nc(C)cc(C(F)(F)F)c1C#N | – | – | – | – | – | –
Cc1cc(-c2[nH]nc3c2C(c2ccsc2)C(C#N)=C(N)O3)c(C)s1 (stereo not drawn) | – | – | – | – | – | –
CC[C@@H](C)[C@H](CN[C@H](CNC)[C@@H](C)O)NCCc1ccc(OC)cc1 | – | 11 | – | – | · | –
N=C1S/C(=C\c2ccc(-c3cccc(Cl)c3)o2)C(=O)N1c1nccs1 | – | – | – | – | 76 | –
Cc1sc2nc(SCC(=O)N3CCN(CCO)CC3)n(-c3ccccc3)c(=O)c2c1C | – | 23.6 | – | – | – | –
COc1cc(Nc2c3c(nc4ccccc24)CCCC3)cc(OC)c1OC | – | – | – | – | – | –
CC(=O)OCCNc1cc(SCc2ccco2)c2nonc2c1[N+](=O)[O-] | – | – | – | – | – | –
SMILES | MEX-5 binding | VIM-2 inhibitor | IMP-1 inh | Bcl-xL primary | EBV gp42 block | GLD-1 RNA inh
O=C(Nc1ccc2nsnc2c1)N1CCCCC1 | – | – | – | – | – | –
O=C1/C(=C/c2ccco2)Oc2c1ccc(O)c2CN1CCCCC1 | ? | – | – | 79 | 51 | 34
Cc1ccc(S(=O)(=O)N2CCCN(C(=O)c3ccc(-n4cccn4)cc3)CC2)cc1 | · | · | · | – | · | –
COc1ccc(C(CNC(=O)CN(C)S(=O)(=O)c2ccc(C)cc2)N2CCCC2)cc1 (stereo not drawn) | · | · | · | · | · | –
CN(CCCNC(=O)c1cc2c(=O)[nH]c3ccccc3c2n1C)Cc1ccccc1 | – | 8.1 | – | – | – | –
O=c1[nH]c2ccc(N=Cc3c(O)ccc4cc(Br)ccc34)cc2[nH]1 | – | – | – | · | 82 | ·
CCOCCCN(C)C1CCN(S(=O)(=O)c2csc(C(N)=O)c2)CC1 | – | – | – | – | · | –
